Results published in ChEMBL document CHEMBL1828608, “A chrysin analog exhibited strong inhibitory activities against both PGE2 and NO production” (Eur J Med Chem, 2011).

How the values were obtained:
[1] = target: T1, Nitric oxide synthase, inducible (Mus musculus) (UniProt P29477); assay: Inhibition of iNOS-mediated NO production in LPS-induced mouse RAW264.7 cells at 10 uM after 24 hrs by griess method; assay type: cell-based
T1 sequence (whole entry): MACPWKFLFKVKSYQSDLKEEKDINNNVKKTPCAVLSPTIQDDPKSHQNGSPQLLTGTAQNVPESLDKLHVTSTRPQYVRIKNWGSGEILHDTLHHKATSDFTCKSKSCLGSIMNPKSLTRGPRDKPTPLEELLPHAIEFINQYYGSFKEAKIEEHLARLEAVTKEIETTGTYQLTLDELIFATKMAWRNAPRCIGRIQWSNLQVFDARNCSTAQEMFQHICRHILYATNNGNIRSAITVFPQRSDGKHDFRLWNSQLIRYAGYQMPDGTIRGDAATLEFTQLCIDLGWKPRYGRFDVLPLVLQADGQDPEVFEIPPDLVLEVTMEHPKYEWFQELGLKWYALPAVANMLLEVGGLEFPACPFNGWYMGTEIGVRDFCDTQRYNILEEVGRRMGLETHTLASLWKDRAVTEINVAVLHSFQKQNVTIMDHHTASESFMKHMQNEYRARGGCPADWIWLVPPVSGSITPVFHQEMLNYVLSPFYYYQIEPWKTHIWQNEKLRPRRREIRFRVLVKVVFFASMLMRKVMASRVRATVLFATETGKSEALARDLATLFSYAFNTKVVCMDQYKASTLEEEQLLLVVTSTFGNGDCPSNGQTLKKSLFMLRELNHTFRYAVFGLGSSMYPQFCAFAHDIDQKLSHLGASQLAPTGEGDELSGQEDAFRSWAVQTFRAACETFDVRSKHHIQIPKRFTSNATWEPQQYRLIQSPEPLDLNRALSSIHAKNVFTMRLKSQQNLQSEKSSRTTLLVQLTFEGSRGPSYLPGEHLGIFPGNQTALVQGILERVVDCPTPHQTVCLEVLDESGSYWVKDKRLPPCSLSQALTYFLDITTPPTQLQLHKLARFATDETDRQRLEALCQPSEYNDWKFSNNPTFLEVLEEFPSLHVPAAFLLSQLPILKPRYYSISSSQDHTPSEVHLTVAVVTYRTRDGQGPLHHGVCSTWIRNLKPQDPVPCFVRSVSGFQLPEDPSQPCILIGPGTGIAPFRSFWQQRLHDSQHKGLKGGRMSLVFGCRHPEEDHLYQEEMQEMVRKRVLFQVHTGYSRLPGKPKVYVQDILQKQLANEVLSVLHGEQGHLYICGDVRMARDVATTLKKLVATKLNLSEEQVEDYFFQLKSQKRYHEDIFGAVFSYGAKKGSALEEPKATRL
Summary of the method: (§1)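 RAW 264.7 cells in DMEM with 10% FBS and 1% antibiotics at 37 °C, 5% CO₂, plated at 2 × 10⁵ cells/well and pre-incubated 2 h. Compound and LPS were then added together for 24 h. Medium readouts: for NO, nitrite by Griess reagent at OD 550 nm; for PGE₂, commercial ELISA.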

[2] = Cytotoxicity against mouse RAW264.7 cells assessed as reduction in cell viability at 10 uM after 24 hrs by MTT assay
[3] = target: T2, Prostaglandin G/H synthase 2 (Mus musculus) (UniProt Q05769); assay: Inhibition of COX2-mediated PGE2 production in LPS-induced mouse RAW264.7 cells at 10 uM after 24 hrs by ELISA; assay type: cell-based; summary of the method: as §1
T2 sequence (whole entry): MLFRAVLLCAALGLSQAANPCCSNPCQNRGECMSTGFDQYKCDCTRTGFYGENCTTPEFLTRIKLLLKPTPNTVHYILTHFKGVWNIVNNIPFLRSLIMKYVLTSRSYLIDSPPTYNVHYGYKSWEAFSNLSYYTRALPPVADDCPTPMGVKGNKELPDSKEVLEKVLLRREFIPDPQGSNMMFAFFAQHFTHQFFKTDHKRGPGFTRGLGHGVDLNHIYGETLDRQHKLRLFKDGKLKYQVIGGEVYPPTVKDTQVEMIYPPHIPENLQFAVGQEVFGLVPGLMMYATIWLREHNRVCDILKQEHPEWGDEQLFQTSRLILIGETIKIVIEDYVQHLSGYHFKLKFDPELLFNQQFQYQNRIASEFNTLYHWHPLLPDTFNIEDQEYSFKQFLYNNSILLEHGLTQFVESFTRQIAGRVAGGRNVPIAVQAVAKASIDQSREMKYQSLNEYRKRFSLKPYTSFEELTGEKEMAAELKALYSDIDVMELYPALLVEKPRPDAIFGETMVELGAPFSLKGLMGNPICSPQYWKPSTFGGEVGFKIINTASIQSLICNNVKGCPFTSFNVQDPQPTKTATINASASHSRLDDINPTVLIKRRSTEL

Row | Compound | inhibition [1] [%] | inhibition [3] [%] | reduction in viability at 24 h, 10 µM [2] [%]
1 | O=c1cc(-c2ccccc2)oc2c(-c3ccoc3)c(O)cc(O)c12 | 8.3 | 26.7 | < 10
2 | O=c1cc(-c2ccccc2)oc2cc(O)cc(O)c12 | 8.9 | 74 | 
3 | Cc1c(O)cc(O)c2c(=O)cc(-c3ccccc3)oc12 | 3.7 | 44.3 | < 10
4 | O=c1cc(-c2ccccc2)oc2c(-c3cccnc3)c(O)cc(O)c12 | 16.7 | 48.1 | < 10

Further lines, with some results ahead:

Row | inhibition [1] [%] | inhibition [3] [%] | Compound | reduction in viability at 24 h, 10 µM [2] [%]
5 | 7.6 | 31.4 | O=c1cc(-c2ccccc2)oc2c(-c3ccsc3)c(O)cc(O)c12 | < 10
6 | 29.1 | 92.4 | O=c1cc(-c2ccccc2)oc2c(-c3ccncc3)c(O)cc(O)c12 | < 10
